ChEMBL document CHEMBL1125286, “Zatosetron, a potent, selective, and long-acting 5HT3 receptor antagonist: synthesis and structure-activity relationships” (J Med Chem, 1992)

Tests used:
[1] = biological target: T1, Serotonin 3 (5-HT3) receptor (Rattus norvegicus) (UniProt P35563+Q9JJ16); assay: Compound was tested for the inhibition of 5-HT-induced bradycardia after peroral administration of 1000 ug/kg dose in urethane-anesthetized rats; type: functional, organism-based
In short: (§1)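 Fasted rats dosed by gavage (5 mL/kg) with compound or distilled-water vehicle. Urethane anesthesia and surgical preparation 15–20 min before challenge. 5HT 0.03 mg/kg iv given 1 h after dosing. Peak bradycardia is compared with vehicle-treated controls. Means ± SEM, groups of 3–11 rats.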

[2] = biological target: T1, Serotonin 3 (5-HT3) receptor (Rattus norvegicus); assay: Compound was tested for the inhibition of 5-HT-induced bradycardia after intravenous administration of 1 ug/kg dose in urethane-anesthetized rats; type: functional, organism-based
In short: (§2)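 Urethane-anesthetized rats; antagonist or saline given iv via femoral vein after heart rate settled (≤5 min) from an initial 5HT challenge (30 µg/kg iv). 5HT was given again 15 min later. Peak bradycardia measured, each rat its own control; % inhibition = difference between first and second responses. Groups of 3–16 rats, means ± SEM.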

[3] = biological target: T1, Serotonin 3 (5-HT3) receptor (Rattus norvegicus); assay: 5-hydroxytryptamine 3 receptor antagonistic activity measured by inhibition of 5-HT-induced bradycardia (iv administration 10 ug/kg dose in urethane-anesthetized rats); type: functional, organism-based
In short: (§3)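 Urethane-anesthetized rats. First 5HT challenge 30 μg/kg iv gives a transient bradycardia. Once heart rate is back at steady state (≤5 min), test compound or saline goes in via the femoral vein. 5HT 30 μg/kg iv is repeated 15 min later. % inhibition is the difference between first and second bradycardia at peak, each animal its own control. Means ± SEM, groups of 3–16 rats.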

[4] = biological target: T1, Serotonin 3 (5-HT3) receptor (Rattus norvegicus); assay: Compound was tested for the inhibition of 5-HT-induced bradycardia after peroral administration of 10 mg/kg at 3 hours in urethane-anesthetized rats; type: functional, organism-based; parameters: dose 10 mg/kg; details: at 10 mg/kg
In short: (§4)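 Duration study. Antagonist or vehicle is given by oral gavage to conscious rats. Rats are then urethane-anesthetized, surgically prepared and challenged with 5HT 0.03 mg/kg iv at the stated time after dosing. Peak inhibition of bradycardia is measured against vehicle-treated controls. Means ± SEM, groups of 3–11 rats.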

[5] = biological target: T1, Serotonin 3 (5-HT3) receptor (Rattus norvegicus); assay: Inhibition of 5-HT-induced bradycardia by 5-hydroxytryptamine 3+; type: functional
[6] = biological target: T1, Serotonin 3 (5-HT3) receptor (Rattus norvegicus); assay: 5-hydroxytryptamine 3 receptor antagonistic activity was measured by the inhibition of 5H+ T-induced bradycardia after iv administration of 3 ug/kg dose in urethane-anesthetized rats; type: functional, organism-based; in short: as §2
[7] = system: Serotonin 3 receptor (Cavia porcellus); assay: In vitro binding affinity was measured for 5-hydroxytryptamine 3 receptor in the guinea pig ileum.
[8] = biological target: T1, Serotonin 3 (5-HT3) receptor (Rattus norvegicus); assay: 5-hydroxytryptamine 3 receptor antagonistic activity as inhibition of 5-HT-induced bradycardia after iv administration of 100 ug/kg dose in urethane-anesthetized rats; type: functional, organism-based; in short: as §3
[9] = biological target: T1, Serotonin 3 (5-HT3) receptor (Rattus norvegicus); assay: Compound was tested for the inhibition of 5-HT-induced bradycardia after peroral administration in urethane-anesthetized rats
[10] = biological target: T1, Serotonin 3 (5-HT3) receptor (Rattus norvegicus); assay: Compound was tested for the inhibition of 5-HT-induced bradycardia after peroral administration of 10 mg/kg at 1 hour in urethane-anesthetized rats; type: functional, organism-based; parameters: dose 10 mg/kg; details: at 10 mg/kg; in short: as §4
[11] = biological target: T1, Serotonin 3 (5-HT3) receptor (Rattus norvegicus); assay: 5-hydroxytryptamine 3 receptor antagonistic activity was measured by the inhibition of 5H+ T-induced bradycardia after po administration of 1000 ug/kg dose in urethane-anesthetized rats; type: functional, organism-based; in short: as §1
[12] = biological target: T1, Serotonin 3 (5-HT3) receptor (Rattus norvegicus); assay: 5-hydroxytryptamine 3 receptor antagonistic activity was measured by the inhibition of 5H+ T-induced bradycardia after iv administration of 1 ug/kg dose in urethane-anesthetized rats; type: functional, organism-based; in short: as §3
[13] = biological target: T1, Serotonin 3 (5-HT3) receptor (Rattus norvegicus); assay: Compound was tested for the inhibition of 5-HT-induced bradycardia after peroral administration of 0.3 mg/kg at 6 hours in urethane-anesthetized rats; type: functional, organism-based; parameters: dose 0.3 mg/kg; details: at 0.3 mg/kg; in short: as §4
[14] = biological target: T1, Serotonin 3 (5-HT3) receptor (Rattus norvegicus); assay: 5-hydroxytryptamine 3 receptor antagonistic activity was measured by the inhibition of 5H+ T-induced bradycardia after po administration of 100 ug/kg dose in urethane-anesthetized rats; type: functional, organism-based; in short: as §1
[15] = biological target: T1, Serotonin 3 (5-HT3) receptor (Rattus norvegicus); assay: Compound was tested for the inhibition of 5-HT-induced bradycardia after peroral administration of 0.3 mg/kg at 3 hours in urethane-anesthetized rats; type: functional, organism-based; parameters: dose 0.3 mg/kg; details: at 0.3 mg/kg; in short: as §4
[16] = biological target: T1, Serotonin 3 (5-HT3) receptor (Rattus norvegicus); assay: Compound was tested for the inhibition of 5-HT-induced bradycardia after peroral administration of 0.3 mg/kg at 1 hour in urethane-anesthetized rats; type: functional, organism-based; parameters: dose 0.3 mg/kg; details: at 0.3 mg/kg; in short: as §4
[17] = biological target: T1, Serotonin 3 (5-HT3) receptor (Rattus norvegicus); assay: Compound was tested for the inhibition of 5-HT-induced bradycardia after peroral administration of 0.3 mg/kg at 0.5 hours in urethane-anesthetized rats; type: functional, organism-based; parameters: dose 0.3 mg/kg; details: at 0.3 mg/kg; in short: as §4
[18] = biological target: T1, Serotonin 3 (5-HT3) receptor (Rattus norvegicus); assay: Compound was tested for the inhibition of 5-HT-induced bradycardia after peroral administration of 0.03 mg/kg at 6 hours in urethane-anesthetized rats; type: functional, organism-based; parameters: dose 0.03 mg/kg; details: at 0.03 mg/kg; in short: as §4
[19] = biological target: T1, Serotonin 3 (5-HT3) receptor (Rattus norvegicus); assay: Compound was tested for the inhibition of 5-HT-induced bradycardia after peroral administration of 0.03 mg/kg at 3 hours in urethane-anesthetized rats; type: functional, organism-based; parameters: dose 0.03 mg/kg; details: at 0.03 mg/kg; in short: as §4
[20] = biological target: T1, Serotonin 3 (5-HT3) receptor (Rattus norvegicus); assay: Compound was tested for the inhibition of 5-HT-induced bradycardia after peroral administration of 0.03 mg/kg at 1 hour in urethane-anesthetized rats; type: functional, organism-based; parameters: dose 0.03 mg/kg; details: at 0.03 mg/kg; in short: as §4

With `Cc1cc2c(c(C(=O)OC3CC4CCC(C3)N4C)c1)OC(C)C2` (stereo not given) the inhibition [1] was 11.6%, the inhibition [2] was 3.3% and the inhibition [3] was 66.7%. It also gave an inhibition [4] of 0%, an ED50 [5] of 0.0126 mg/kg and an inhibition [6] of 14.4%. The -Log KB [7] was 7.32, the inhibition [8] was 78.2% and the ED50 [9] was 5.17 mg/kg. It also gave an inhibition [10] of 74.8%.

`CC1Cc2cc(Cl)cc(C(=O)OC3CC4CCC(C3)N4C)c2O1` (stereo not given) showed an inhibition [11] of 94.7%, an inhibition [12] of 5.6% and an inhibition [3] of 69%. It also gave an inhibition [13] of 0%, an ED50 [5] of 0.0042 mg/kg and an inhibition [6] of 50.8%. It also gave a -Log KB [7] of 7.88, an inhibition [14] of 33.1% and an inhibition [15] of 60.5%. It also gave an ED50 [9] of 0.179 mg/kg, an inhibition [16] of 66.2% and an inhibition [17] of 92.6%.

In the case of `CN1[C@@H]2CC[C@H]1C[C@@H](OC(=O)c1cc(Cl)cc3c1OC(C)(C)C3)C2`, the inhibition [3] was 82.7%, the inhibition [18] was 20.6% and the ED50 [5] was 0.0046 mg/kg. The inhibition [6] was 19.3%, the inhibition [19] was 58% and the -Log KB [7] was 7.92. The ED50 [9] was 0.0088 mg/kg and the inhibition [20] was 86.2%.
